The results in this text go back to ChEMBL document CHEMBL4219223, “Rational design of pyridyl derivatives of vanillin for the treatment of sickle cell disease” (2018).

Assay [1] deals with T1, Hemoglobin HbA (Homo sapiens) (UniProt P69905+P68871). Put plainly: Inhibition of sickle hemoglobin polymerization in human whole blood assessed as formation of high oxygen affinity schiff-base adducts at 2 mM measured at 2 hrs by HPLC method relative to control. Format: protein-complex assay. Also on record: scale not given: the % may be the effect or the level left. The procedure, abridged: (§1)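 Normal donor whole blood (30% hematocrit) or purified Hb (1.56 mM) incubated with compound (0.5, 1.0, 2.0 mM) at 37°C with shaking at 140 rpm for up to 24 h. Samples taken at 0.5, 1, 2, 4, 8, 12 and 24 h and quenched with cyanoborohydride/borohydride to fix Schiff-base adducts. Adducts quantified by cation-exchange HPLC. Peak read from the %modification-vs-time curve; AUC(0–24) by linear trapezoidal rule.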

In assay [2] the target is T1, Hemoglobin HbA (Homo sapiens). Put plainly: Induction of R-state stabilization of Hb in human homozygous sickle red blood cells assessed as change in oxygen pressure at which hemolysates are 50% saturated with oxygen at 1 mM incubated under air for 1 hr followed by 2 hrs incubation under hypoxic condition by oxygen equilibrium curve analysis relative to control. The method, boiled down: (§2)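 SS cells (20% hematocrit) given 0.5–2.0 mM compound, 1 h in air at 37°C, then 2 h hypoxia (4% O2) at 37°C. Cells washed in PBS and lysed hypotonically. About 100 μL clarified lysate placed in 4 ml 0.1 M potassium phosphate, pH 7.0, and read on a Hemox analyzer. ΔP50 = (P50 untreated − P50 treated)/P50 untreated × 100, relative to DMSO controls. Three biological replicates.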

The target is the same in assay [3]. The assay is described as follows: Induction of R-state stabilization of Hb in human homozygous sickle red blood cells assessed as change in oxygen pressure at which hemolysates are 50% saturated with oxygen at 2 mM incubated under air for 1 hr followed by 2 hrs incubation under hypoxic condition by oxygen equilibrium curve analysis relative to control. The method, boiled down:
as §2

For assay [4] the target is unchanged. Put plainly: Induction of R-state stabilization of Hb in human homozygous sickle red blood cells assessed as change in oxygen pressure at which hemolysates are 50% saturated with oxygen at 0.5 mM incubated under air for 1 hr followed by 2 hrs incubation under hypoxic condition by oxygen equilibrium curve analysis relative to control. The method, boiled down: as §2

Assay [5] has the same target. Put plainly: Inhibition of sickle hemoglobin polymerization in human whole blood assessed as formation of high oxygen affinity schiff-base adducts by HPLC method. Format: protein-complex assay. Particulars: TDE = time-dependent effect. The method, boiled down:
as §1

Assay [6] has the same target. Put plainly: Inhibition of sickle hemoglobin polymerization in human whole blood assessed as formation of high oxygen affinity schiff-base adducts at 2 mM after 2 hrs by HPLC method relative to control. More on the design: scale not given: the % may be the effect or the level left. Type of assay: protein-complex assay. The procedure, abridged: as §1
Assay [7] concerns Erythrocyte. The assay is described as follows: Antisickling activity in human homozygous sickle red blood cells at 0.5 mM incubated for 2 hrs under hypoxic condition relative to control. Type of assay: functional. The procedure, abridged:
(§3)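 Sickle (SS) red cell suspensions at 20% hematocrit, with or without compound (0.5, 1.0, 2.0 mM; DMSO <2% final, also in controls), held in air at 37°C for 1 h, then under 4% O2/96% N2 at 37°C for 2 h. Aliquots fixed in 2% glutaraldehyde without air exposure; sickling scored on bright-field images at 40x. Mean ± SD, three biological replicates.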

For assay [8], the system named is Erythrocyte. Put plainly: Antisickling activity in human homozygous sickle red blood cells at 2 mM incubated for 2 hrs under hypoxic condition relative to control. Type of assay: functional. The procedure, abridged:
as §3

Assay [9] deals with T1, Hemoglobin HbA (Homo sapiens). Put plainly: Inhibition of sickle hemoglobin polymerization in human homozygous sickle red blood cells assessed as formation of high oxygen affinity schiff-base adducts incubated under air for 1 hr followed by 2 hrs incubation under hypoxic condition by HPLC method. The procedure, abridged:
(§4)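 Lysates from SS cells (20% hematocrit) exposed to 0.5, 1.0 or 2.0 mM compound, 1 h air then 2 h 4% O2 at 37°C. Cells washed in PBS and lysed hypotonically. Hb S adduct percentage taken from weak cation-exchange HPLC elution patterns (Poly CAT A column). Mean ± SD of three biological replicates.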

Assay [10] shares this target. The assay is described as follows: Induction of R-state stabilization of Hb in human homozygous sickle red blood cells assessed as change in oxygen pressure at which hemolysates are 50% saturated with oxygen incubated under air for 1 hr followed by 2 hrs incubation under hypoxic condition by oxygen equilibrium curve analysis. The method, boiled down:
as §2

For assay [11] the target is unchanged. The assay is described as follows: Inhibition of sickle hemoglobin polymerization in human whole blood assessed as formation of high oxygen affinity schiff-base adducts at 2 mM measured after 24 hrs by HPLC method relative to control. Format: protein-complex assay. More on the design: scale not given: the % may be the effect or the level left. The method, boiled down: as §1

The subject of assay [12] is Erythrocyte. The assay is described as follows: Antisickling activity in human homozygous sickle red blood cells incubated for 2 hrs under hypoxic condition. Format: functional, cell-based. The procedure, abridged: as §3
Assay [13] concerns Erythrocyte. The assay is described as follows: Antisickling activity in human homozygous sickle red blood cells at 1 mM incubated for 2 hrs under hypoxic condition relative to control. Format: functional. The method, boiled down:
as §3

Assay [14] concerns the target T1, Hemoglobin HbA (Homo sapiens). The assay is described as follows: Inhibition of sickle hemoglobin polymerization in human cell free hemoglobin matrix assessed as formation of high oxygen affinity schiff-base adducts incubated for 60 to 90 mins by HPLC method relative to control. Format: protein-complex assay. Also on record: scale not given: the % may be the effect or the level left.

The target is the same in assay [15]. Put plainly: Inhibition of sickle hemoglobin polymerization in human homozygous sickle red blood cells assessed as formation of high oxygen affinity schiff-base adducts at 1 mM incubated under air for 1 hr followed by 2 hrs incubation under hypoxic condition by HPLC method relative to control. Also on record: scale not given: the % may be the effect or the level left. The procedure, abridged:
as §4

The target is the same in assay [16]. The assay is described as follows: Inhibition of sickle hemoglobin polymerization in human whole blood assessed as formation of high oxygen affinity schiff-base adducts at 2 mM measured up to 24 hrs by HPLC method relative to control. Type of assay: protein-complex assay. Also on record: scale not given: the % may be the effect or the level left. The method, boiled down: as §1

The target is the same in assay [17]. Put plainly: Inhibition of sickle hemoglobin polymerization in human homozygous sickle red blood cells assessed as formation of high oxygen affinity schiff-base adducts at 2 mM incubated under air for 1 hr followed by 2 hrs incubation under hypoxic condition by HPLC method relative to control. Also on record: scale not given: the % may be the effect or the level left. The procedure, abridged: as §4

Assay [18] shares this target. Put plainly: Inhibition of sickle hemoglobin polymerization in human homozygous sickle red blood cells assessed as formation of high oxygen affinity schiff-base adducts at 0.5 mM incubated under air for 1 hr followed by 2 hrs incubation under hypoxic condition by HPLC method relative to control. More on the design: scale not given: the % may be the effect or the level left. The method, boiled down: as §4

Assay [19] shares this target. The assay is described as follows: Inhibition of sickle hemoglobin polymerization in human whole blood assessed as formation of high oxygen affinity schiff-base adducts at 2 mM measured at 12 hrs by HPLC method relative to control. Format: protein-complex assay. More on the design: scale not given: the % may be the effect or the level left. The method, boiled down:
as §1

The target is the same in assay [20]. Put plainly: Inhibition of sickle hemoglobin polymerization in human cell free hemoglobin matrix assessed as formation of high oxygen affinity schiff-base adducts incubated for 90 mins by HPLC method relative to control. More on the design: scale not given: the % may be the effect or the level left. Format: protein-complex assay.

T1 sequence (P68871 2-147 partner limits assumed): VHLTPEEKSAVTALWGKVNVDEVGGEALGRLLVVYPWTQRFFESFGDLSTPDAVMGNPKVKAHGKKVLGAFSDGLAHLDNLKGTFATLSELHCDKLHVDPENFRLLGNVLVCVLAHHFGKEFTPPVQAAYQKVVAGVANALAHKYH
T1 sequence (P69905 2-142 limits assumed): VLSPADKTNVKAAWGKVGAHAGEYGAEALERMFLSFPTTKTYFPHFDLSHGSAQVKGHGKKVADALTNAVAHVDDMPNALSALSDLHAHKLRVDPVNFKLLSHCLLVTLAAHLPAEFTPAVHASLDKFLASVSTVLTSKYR

Consider `COc1ccc(OCc2cccnc2)c(C=O)c1`, for which the Activity in assay [1] is 50%; in assay [2], 49.2%; in [3], 75.8%; in [4], 24.8%; in [5] it was “Tde”; in assay [6], 50%. Besides, the Activity entry in [9] was “Dose-dependent effect”; in [10], “Dose-dependent effect”; in [11] it was 25%; with Erythrocyte [12], “Dose-dependent effect”; in assay [14], 100%; in [15], 79%. In addition, the Activity is 25% in assay [16] and 100% in assay [17]. Also, the inhibition at 500 µM with Erythrocyte [7] was found to be 14.9%. In the assay with Erythrocyte [8], this compound had an inhibition at 2000 µM of 90.5%. Moreover, the inhibition at 1000 µM with Erythrocyte [13] is 59.5%.
On to `COc1ccc(OCc2ccncc2)c(C=O)c1`, for which the Activity was 50% in [1]; 31.5% in assay [2]; 55.6% in assay [3]; 7.9% in assay [4]; “Tde” in assay [5]; 45% in assay [6]. Also, the Activity result is “Dose-dependent effect” in assay [9]; “Dose-dependent effect” in assay [10]; 15% in assay [11]; 32.8% in assay [18]; “Dose-dependent effect” in the assay with Erythrocyte [12]; 100% in assay [14]. The Activity is 58.7% in [15], 15% in [16] and 82.5% in assay [17]. In the assay on Erythrocyte [7], this compound gave an inhibition at 500 µM of 21.7%. In the assay with Erythrocyte [8], this compound yielded an inhibition at 2000 µM of 85.9%. For the same compound, the inhibition at 1000 µM with Erythrocyte [13] was found to be 60.4%.
`COc1ccc(OCc2ccccn2)c(C=O)c1`: the Activity in assay [2] is 38.1%; in [3] it was 61.4%; in assay [19], 50%; in assay [4], 22%; in [5], “Tde”; in assay [9], “Dose-dependent effect”. Further, the Activity result was “Dose-dependent effect” in assay [10]; 45% in assay [11]; 26.3% in [18]; “Dose-dependent effect” in the assay on Erythrocyte [12]; 100% in [14]; 55.3% in [15]. Further, the Activity in assay [17] stood at 79.5%. Moreover, the inhibition at 500 µM in the assay with Erythrocyte [7] was 24.3%. In the assay on Erythrocyte [8], this compound displayed an inhibition at 2000 µM of 90.3%. The compound also showed an inhibition at 1000 µM with Erythrocyte [13] of 64.8%.
For the compound `COc1ccc(C=O)c(OCc2ccccn2)c1`, the Activity in assay [2] is 20.9%; in assay [3] it was 34.2%; in assay [4], 8.1%; in assay [5] it was “Tde”; in assay [20], 50%; in assay [9], “Dose-dependent effect”. In addition, the Activity result in assay [10] is “Dose-dependent effect”; in assay [18], 12%; in the assay on Erythrocyte [12], “Dose-dependent effect”; in assay [15], 24.8%; in assay [16], 60%; in [17], 51.6%. The compound also returned an inhibition at 500 µM with Erythrocyte [7] of 7.6%. This compound also registered an inhibition at 2000 µM in the assay with Erythrocyte [8] of 51.3%. Besides, the inhibition at 1000 µM in the assay with Erythrocyte [13] turned out to be 13.5%.
As for `COc1cc(C=O)ccc1O` [VANILLIN], the Activity is 10.6% in assay [2]; 21% in assay [3]; 1.2% in assay [4]; “Tde” in [5]; “Dose-dependent effect” in assay [9]; “Dose-dependent effect” in [10]. In addition, the Activity is 3.3% in assay [18], “Dose-dependent effect” in the assay on Erythrocyte [12], 5.6% in [15] and 12% in [17]. The compound also yielded an inhibition at 500 µM with Erythrocyte [7] of 4.2%. Moreover, the inhibition at 2000 µM with Erythrocyte [8] came to 7.3%. The inhibition at 1000 µM in the assay on Erythrocyte [13] came to 7.3%.

The term inhibition denotes the drop in the measured response relative to a control, in per cent.
